The values below come from the RNAGym collection of RNA variant scans (doi:10.1126/science.aae0568).

B1: tRNA (parent)
chain: GUUCCGUUGGCGUAAUGGUAACGCGUCUCCCUCCUAAGGAGAAGACUGCGGGUUCGAGUCCCGUACGGAACG

Variants at the floor of the assay were thinned out.

The variants in the data set derive from B1. The data set is described as follows: yeast fitness relative to wild type (ratio to wild type); higher = fitter; tRNA-Arg(CCU), competitive growth, 37 C, YPD. Put shortly:
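Changes in genotype frequencies gave Darwinian fitness relative to wild type. Frequencies were read by 100-nucleotide paired-end sequencing of gene amplicons before and after pooled Saccharomyces cerevisiae strains, carrying tRNA-Arg(CCU) gene variants at the native locus, were competed in YPD at 37°C for 24 hours in six replicates. A genotype was kept only with ≥ 100 starting reads, and estimates < 0.5 were set to 0.5.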
Regarding G10A U13G A36G, the yeast fitness is 0.52.

Turning to G10C A14C A40C C60A G63A, the yeast fitness was not above 0.5.

As for G10A U32G C34A, the yeast fitness is not above 0.5.

As to G10A U13A C24A U54A, the yeast fitness is not above 0.5.

Regarding G10C C11G A45U, the yeast fitness is not above 0.5.

G10C C11U C49A A65C: the yeast fitness was not above 0.5.

As for G10A U35A A57C, the yeast fitness is not above 0.5.

Regarding G10A C34A, the yeast fitness was 0.712.

Regarding G10A G17C U28C C30G C33G C61A A69U, the yeast fitness was not above 0.5.

On to G10C A36G, for which the yeast fitness stood at 0.663.

With G10C A15C C46U, the yeast fitness is not above 0.5.

With G10C A15U A37U A45C U47C G52C, the yeast fitness was not above 0.5.

Consider G10A U13G C27U C46G G67A, for which the yeast fitness is not above 0.5.

In the case of G10A U16A A57U, the yeast fitness was found to be 0.558.

As for G10A C62U A70U, the yeast fitness stood at 0.531.

For the variant G10A C33U A65U, the yeast fitness was not above 0.5.

Take G10C A70C: the yeast fitness was found to be 0.689.

For the variant G10C A21U, the yeast fitness was determined as 0.675.

On to G10C C22U C30G A40C G50A C60G, for which the yeast fitness is not above 0.5.

For the variant G10C A14C C24U A70C, the yeast fitness was not above 0.5.

Regarding G10C C22U G52A, the yeast fitness is not above 0.5.

As to G10A C61U, the yeast fitness came to 0.744.

For the variant G10A C61G, the yeast fitness is not above 0.5.

Regarding G10A C61A, the yeast fitness is not above 0.5.

Take G10C C22U C33U U35C: the yeast fitness was not above 0.5.

Regarding G10A C30A C31G A69G, the yeast fitness was not above 0.5.

Consider G10C C11U C49A, for which the yeast fitness came out at 0.562.

For the variant G10A G17C C30G C33G G48A C61A A69U, the yeast fitness was not above 0.5.

Turning to G10C C22A C24G U53A G56C C62U, the yeast fitness was not above 0.5.

On to G10C C11G U13A A36G C55U, for which the yeast fitness is not above 0.5.

Consider G10C A36C G48A, for which the yeast fitness was not above 0.5.

Consider G10A U13C G18C A20U C30A, for which the yeast fitness is not above 0.5.

As to G10A G12C C31U U53C A70C, the yeast fitness is not above 0.5.

Turning to G10A C66G, the yeast fitness is 0.592.

For the variant G10A C66A, the yeast fitness is 0.545.

In the case of G10C A20G C66U, the yeast fitness is not above 0.5.

Regarding G10A G18A A69C, the yeast fitness is not above 0.5.

G10C A20C: the yeast fitness worked out at 0.631.

In the case of G10C A15U C27A C49G U64A, the yeast fitness was not above 0.5.

As for G10A U32G C66A, the yeast fitness is not above 0.5.

As for G10C A14G C66U, the yeast fitness is 0.505.

With G10A G58A A69U, the yeast fitness was 0.54.

For the variant G10C C22A C33A, the yeast fitness turned out to be 0.538.

With G10C C24G A70U, the yeast fitness is not above 0.5.

For G10C C22U C24A U28C A45G, the yeast fitness is not above 0.5.

For G10A G67C, the yeast fitness turned out to be 0.819.

Regarding G10A G67A, the yeast fitness is 0.75.

Take G10C C11G A21U A45C G52C A57G: the yeast fitness was not above 0.5.

With G10A G18A C27G A37G G38A C61U, the yeast fitness is not above 0.5.

In the case of G10C C22A C24G A65U, the yeast fitness was not above 0.5.

For G10C C22A U35C C60G C61U G63A, the yeast fitness was not above 0.5.

As for G10C A15C A21C, the yeast fitness is not above 0.5.

On to G10C A20C U28C A45G, for which the yeast fitness is not above 0.5.

For the variant G10A U47A, the yeast fitness is 0.815.

G10A U47C: the yeast fitness turned out to be 0.589.

Take G10C A14G G39A A65U: the yeast fitness is not above 0.5.

Regarding G10A U26A G63A C66U, the yeast fitness is not above 0.5.

In the case of G10A U35A G56A A65G C66U, the yeast fitness was not above 0.5.

As to G10C A45C, the yeast fitness is 0.626.

For the variant G10C A14U C62U G67U, the yeast fitness is not above 0.5.

On to G10A U19A A40C A42C G68A A70C, for which the yeast fitness is not above 0.5.

For the variant G10A G38C C46A C62G C66U, the yeast fitness is not above 0.5.

Consider G10A U13G C27U C46G, for which the yeast fitness was not above 0.5.

G10C A45U C60G C66G: the yeast fitness is not above 0.5.

For G10A C31G G44A G56C, the yeast fitness was not above 0.5.

As for G10C C11U C22G C27G C33G A42C, the yeast fitness is not above 0.5.

For G10A C31U C34A A40G U59A, the yeast fitness was determined as 0.596.

For G10A C30G G68A, the yeast fitness is not above 0.5.

Take G10A C60G A70U: the yeast fitness was not above 0.5.

Turning to G10C A15U A37U A45C G52C, the yeast fitness is 0.606.

As to G10A G48C G67C, the yeast fitness came to 0.56.

Consider G10C A43C U53A, for which the yeast fitness is not above 0.5.

On to G10A G18A A36G, for which the yeast fitness was not above 0.5.

As for G10A G23C C61G, the yeast fitness was not above 0.5.

Regarding G10C A21G G23A, the yeast fitness was not above 0.5.

As to G10A G39U A57C A70U, the yeast fitness is not above 0.5.

On to G10A G25A C29G C31U, for which the yeast fitness is not above 0.5.

For G10C C11A, the yeast fitness turned out to be 0.6.

As to G10A C33U A40G C55G A65C, the yeast fitness was not above 0.5.

G10A G23C C29U A36C A57U G63A: the yeast fitness was not above 0.5.

For the variant G10C A37G G52A C55G, the yeast fitness came out at 0.567.

Regarding G10A C55A, the yeast fitness worked out at 0.67.

Turning to G10C A20G C24U G38C, the yeast fitness came to 0.561.

G10A U53G C60A G68U A69C: the yeast fitness is not above 0.5.
